Calls of active or inactive are those of the source. The calls are words filed in the database; no cut-off is given here.
What was measured:
Candida albicans = experiment: Antifungal activity against Candida albicans; format: functional, organism-based
Staphylococcus aureus = experiment: Antibacterial activity against methicillin-resistant Staphylococcus aureus; format: functional, organism-based
NCI-H460 = experiment: Cytotoxicity against human H460 cells up to 100 uM; format: cell-based
[1] = Cytotoxicity against mouse Neuro2a cells up to 100 uM; format: cell-based; details: n2a
Biomphalaria glabrata = experiment: Molluscicidal activity against Biomphalaria glabrata assessed as mortality after 24 hrs; format: functional
In short: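 Test organism: the snail Biomphalaria glabrata. Pure compound was made up as a 20 mg/mL stock in EtOH, and an aliquot of this stock was diluted with distilled water to give the snail exposure solution. Snails were scored for death, and LC50 values were reported.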

COC(/C=C/CO)=C/C(=O)N1C(=O)C=C[C@@H]1C [PALMYRROLINONE]
Activity (Candida albicans): inactive | Activity (Staphylococcus aureus): inactive | Activity (NCI-H460): Non-toxic | Activity [1]: Non-toxic | LC50 (Biomphalaria glabrata): 6 µM

COC1=CC(=O)S[C@@H](CO)C1 [THIOPALMYRONE]
Activity (Candida albicans): inactive | Activity (Staphylococcus aureus): inactive | Activity (NCI-H460): Non-toxic | Activity [1]: Non-toxic | LC50 (Biomphalaria glabrata): 8.3 µM
